Results on six compounds are retold here after ChEMBL document CHEMBL1140049, “Bioisosteric replacement of the pyrazole 5-aryl moiety of N-(piperidin-1-yl)-5-(4-chlorophenyl)-1-(2,4-dichlorophenyl)-4-methyl-1H-pyrazole-3-carboxamide (SR141716A). A novel series of alkynylthiophenes as potent and selective cannabinoid-1 receptor antagonists” (J Med Chem, 2008).

For experiment [1], the target named is T1, Cannabinoid receptor 1 (Homo sapiens, UniProt P21554). Briefly: biochemical. The format is cell-based, HEK293.
In experiment [2] the target is T1, Cannabinoid receptor 1. Briefly: Antagonist activity at human CB1 receptor expressed in HEK293 cells assessed as inhibition of Eu-GTP binding. The experiment is classed as cell-based.
For another experiment, the system named is Rattus norvegicus. Briefly: Suppression of appetite in orally dosed spontaneously feeding Wistar rat model. The experiment is classed as functional, organism-based. The method in brief: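 Male Wistar rats (210-270 g), singly housed on 12 h reversed light cycle over a week; single oral gavage of 3, 10 or 20 mg/kg or vehicle (20% DMSO/10% Tween-80/70% H2O) before lights off, chow supplied at 11 a.m.; food intake at 1, 2, 3, 6 h as cal per g body weight; n = 4-6.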

Experiment [3] has as its system Mus musculus. Briefly: Decrease in body weight in DIO C57BL/6 mouse model at 20 mg/kg, po qd for 21 days. The experiment is classed as functional, organism-based. Also noted: dose 20 mg/kg.
The target in experiment [4] is T1, Cannabinoid receptor 1. Briefly: Displacement of [3H]SR141716A from human CB1 receptor expressed in HEK293 cells. The format is cell-based. On the technique in general: In a radioligand displacement assay an active substance lowers the binding of a labelled ligand.
A further experiment deals with HEK293. Briefly: Selectivity ratio of IC50 for human CB2 receptor to human CB1 receptor expressed in HEK293 cells. The experiment is classed as cell-based.
In another experiment the target is Cannabinoid receptor 2 (Homo sapiens, UniProt P34972). Briefly: Displacement of [3H]CP-55940 from human CB2 receptor expressed in HEK293 cells. The format is cell-based.
In experiment [5] the test system is Mus musculus. Briefly: Suppression of appetite in orally dosed DIO C57BL/6 mouse model. The experiment is classed as functional, organism-based.
Experiment [6] concerns Mus musculus. Briefly: Decrease in body weight in DIO C57BL/6 mouse model at 10 mg/kg, po qd for 21 days.
Experiment [7] addresses T1, Cannabinoid receptor 1. Briefly: Agonist activity at human CB1 receptor expressed in HEK293 cells assessed as increase in [35S]gammaGTP binding relative to control. The experiment is classed as cell-based.
For experiment [8], the target named is T1, Cannabinoid receptor 1. Briefly: Antagonist activity at human CB1 receptor expressed in HEK293 cells assessed as effect on [35S]gammaGTP binding relative to control. The experiment is classed as cell-based.

The IC50 is the concentration needed to halve the response being measured. Higher therefore signals weaker potency. For orientation: EC50 means the midpoint of the concentration-response curve.

The source made the active and inactive calls. The calls are words filed in the database; no cut-off is given here.

T1 sequence (P21554 whole entry): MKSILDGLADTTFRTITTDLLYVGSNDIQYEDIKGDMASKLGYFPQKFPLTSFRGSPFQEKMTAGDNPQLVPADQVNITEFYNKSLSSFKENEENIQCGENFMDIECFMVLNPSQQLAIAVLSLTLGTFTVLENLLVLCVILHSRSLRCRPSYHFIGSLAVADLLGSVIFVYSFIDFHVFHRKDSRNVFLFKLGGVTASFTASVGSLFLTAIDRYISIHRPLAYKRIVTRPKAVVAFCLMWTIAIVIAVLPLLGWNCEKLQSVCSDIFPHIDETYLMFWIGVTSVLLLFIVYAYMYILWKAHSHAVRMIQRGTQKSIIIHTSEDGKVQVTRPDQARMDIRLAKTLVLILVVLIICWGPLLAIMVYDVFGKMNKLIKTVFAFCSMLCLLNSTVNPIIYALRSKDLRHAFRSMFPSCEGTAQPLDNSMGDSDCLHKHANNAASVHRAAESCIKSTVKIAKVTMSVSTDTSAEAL
Sequence of Cannabinoid receptor 2 (P34972 whole entry): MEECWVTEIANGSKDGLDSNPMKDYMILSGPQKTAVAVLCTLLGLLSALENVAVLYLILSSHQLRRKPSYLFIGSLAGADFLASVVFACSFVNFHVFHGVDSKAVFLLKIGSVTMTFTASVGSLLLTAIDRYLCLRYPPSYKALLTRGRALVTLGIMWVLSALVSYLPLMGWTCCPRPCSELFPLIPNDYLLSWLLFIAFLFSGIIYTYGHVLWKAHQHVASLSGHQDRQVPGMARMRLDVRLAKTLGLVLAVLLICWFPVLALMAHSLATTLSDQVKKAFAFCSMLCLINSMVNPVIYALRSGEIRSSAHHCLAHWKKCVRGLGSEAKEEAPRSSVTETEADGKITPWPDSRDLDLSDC

On to `CCCC#Cc1ccc(-c2c(CC)c(C(=O)NN3CCCCC3)nn2-c2ccc(Cl)cc2Cl)s1`, for which the IC50 against Cannabinoid receptor 1 [1] was determined as 6.1 nM; at Cannabinoid receptor 1 [4], 1.2 nM; on Cannabinoid receptor 2 it was 920 nM. The half-maximal effective concentration (EC50) at Cannabinoid receptor 1 [2] amounted to 13.8 nM. Moreover, the Activity result in the experiment on Rattus norvegicus and with Mus musculus [5] was “Dose-dependent effect” throughout. Also, the outcome in the experiment with Mus musculus [3] was Active. Further, the Ratio IC50 in the experiment with HEK293 was determined as 151.

For the compound `Cc1c(C(=O)NN2CCCCC2)nn(-c2ccc(Cl)cc2Cl)c1-c1ccc(Cl)cc1`, in the experiment with Mus musculus [6], the result was Active.

As to `Cc1c(C(=O)NN2CCCCCC2)nn(-c2ccc(Cl)cc2Cl)c1-c1ccc(C#CCC(C)C)s1`, the IC50 worked out at 4.9 nM against Cannabinoid receptor 1 [1], 1.2 nM at Cannabinoid receptor 1 [4] and 688 nM at Cannabinoid receptor 2. In addition, the result on Cannabinoid receptor 1 [7] was Active. Besides, at Cannabinoid receptor 1 [2], the concentration giving a half-maximal response (EC50) turned out to be 14.6 nM. Further, in the experiment with HEK293, the Ratio IC50 came out at 139.

`CCCC#Cc1ccc(-c2c(C)c(C(=O)NN3CCCCC3)nn2-c2ccc(Cl)cc2Cl)s1`: the IC50 on Cannabinoid receptor 1 [1] was determined as 13.9 nM; at Cannabinoid receptor 1 [4], 1.2 nM; at Cannabinoid receptor 2, 2210 nM. Also, the EC50 at Cannabinoid receptor 1 [2] turned out to be 28.7 nM. Besides, the Ratio IC50 in the experiment on HEK293 was found to be 159. Also, on Cannabinoid receptor 1 [8], the outcome was Active.

As to `Cc1c(C(=O)NN2CCCCC2)nn(-c2ccc(Cl)cc2Cl)c1-c1ccc(C#CCC(C)C)s1`, the IC50 stood at 2.3 nM against Cannabinoid receptor 1 [1], 1.2 nM at Cannabinoid receptor 1 [4] and 386 nM on Cannabinoid receptor 2. The result at Cannabinoid receptor 1 [7] was Active. Besides, at Cannabinoid receptor 1 [2], the EC50 was found to be 12.1 nM. Further, the Ratio IC50 in the experiment with HEK293 was 168.

For the compound `CCCC#Cc1ccc(-c2c(C)c(C(=O)NN3CCCCCC3)nn2-c2ccc(Cl)cc2Cl)s1`, the IC50 against Cannabinoid receptor 1 [1] was found to be 7 nM; at Cannabinoid receptor 1 [4], 1.2 nM; at Cannabinoid receptor 2, 1500 nM. For the same compound, the EC50 at Cannabinoid receptor 1 [2] came out at 14.1 nM. In addition, the Ratio IC50 in the experiment with HEK293 is 214. On Cannabinoid receptor 1 [8], the result was Active.
